Published values from different studies.
Lines come from different studies, so protocols differ.
P2RY14: P2Y purinoceptor 14 (P2RY14, Homo sapiens, UniProt Q15391)
Nuclear receptor subfamily 4 group A member 2: Nuclear receptor subfamily 4 group A member 2 (Homo sapiens, UniProt P43354)

Cc1cc(O)c(-c2ccc([C@@H](C)CN(C)C)cc2)c2c1[nH]c(=O)c1sccc12
inhibition (Eukaryotic elongation factor 2 kinase (EEF2K, Homo sapiens, UniProt O00418); enzyme activity, inhibitor; 0.1 µM): 9.25%

C1=C/COCc2cc(ccc2OCCN2CCCC2)Nc2nccc(n2)-c2cccc(c2)COC/1
remaining binding (Mitogen-activated protein kinase kinase kinase 1 (MAP3K1, Homo sapiens, UniProt Q13233); binding; 0.1 µM): 100%

CC(C)OC(=O)[C@H](Cc1c[nH]c2ccccc12)NC(=O)COc1ccccc1
inhibition (P2RY14; cAMP, antagonist; HEK293; 0.1 µM): 79.3%

COc1ccc2oc(-c3ccc4nc(N)oc4c3)c/c(=N\c3ccccc3NC(=O)CCN)c2c1
remaining binding (Tyrosine-protein kinase JAK3 (JAK3, Homo sapiens, UniProt P52333); binding; 1 µM): 93%

CCN(CC)Cc1cc(Nc2ccnc3cc(Cl)ccc23)ccc1O
ΔTm (Nuclear receptor subfamily 4 group A member 2; thermal stability, DSF; 100 µM): -0.09 °C

C#Cc1cc(-c2cc(Nc3nc(N[C@@H](C)c4ccc(F)cn4)ncc3Cl)n[nH]2)ccc1C=O
inhibition (Ribosomal protein S6 kinase alpha-4 (RPS6KA4, Homo sapiens, UniProt O75676); enzyme activity, inhibitor; 0.2 µM): 8.79%

COc1ccc(OCC(=O)N[C@@H](Cc2c[nH]c3ccccc23)C(=O)OC(C)C)cc1
inhibition (P2RY14; cAMP, antagonist; HEK293; 0.1 µM): 85.6%

NC/C(=C\F)COc1cccc(Cn2c(=S)[nH]c(=O)c3[nH]cnc32)c1
remaining activity (Eosinophil peroxidase (Homo sapiens, UniProt P11678); enzyme activity, inhibitor; 15 µM): 41.3%

CC(C)OC(=O)[C@H](Cc1c[nH]c2ccccc12)NC(=O)c1ccc2c(c1)OCO2
inhibition (P2RY14; cAMP, antagonist; HEK293; 0.1 µM): 10.7%

CCCCC(=O)Nc1ccc(-c2ccc3ncn(CCC)c(=O)c3c2)cn1
remaining binding (Tyrosine-protein kinase JAK3, JH1 (JAK3, Homo sapiens, UniProt P52333); binding, competition with immobilised ligand; 0.5 µM): 100%

Cc1onc(-c2ccccc2)c1-c1ccc(S(N)(=O)=O)cc1
ΔTm (Nuclear receptor subfamily 4 group A member 2; thermal stability, DSF; 100 µM): -1 °C

O=C(N[C@@H](Cc1c[nH]c2ccccc12)C(=O)O)c1cscn1
inhibition (P2RY14; cAMP, antagonist; HEK293; 0.1 µM): 60.5%
